Test results taken from paper PMC4170804 (Bioorganic & medicinal chemistry, 2013).
Where two headings read alike, the source gives them in different places.

How the values were obtained:
L1210 cells = test: Antiproliferative assay, murine leukemia L1210 cells; type: cell-based; settings: Mus musculus, L1210, 48 h, read-out: IC50 ± SD, L1210
FM3A/0 cells = test: Antiproliferative assay, murine mammary carcinoma FM3A/0 cells; type: cell-based; settings: for IC50: read-out: IC50 ± SD, FM3A/0
HeLa cells [1] = test: Antiproliferative assay, human cervix carcinoma HeLa cells; type: cell-based; settings: 48 h, read-out: IC50 ± SD, HeLa
Molt4/C8 cells = test: Antiproliferative assay, human T-leukemia Molt4/C8 cells; type: cell-based; settings: for IC50: Homo sapiens, Molt4/C8, 48 h, read-out: IC50 ± SD, Molt4/C8
tubulin = test: Inhibition of [3H]colchicine binding to tubulin; set-up: species or system bovine; settings: for Colchicine binding % ± SD (inhibition of [3H]colchicine binding): tubulin 1 µM, colchicine 5 µM, tested compound 5 µM
CEM/0 cells = test: Antiproliferative assay, human T-leukemia CEM/0 cells; type: cell-based; settings: read-out: IC50 ± SD, CEM/0, 48 h, Coulter counter
[2] = tested on: human pancreatic tumor (MIA PaCa-2) cells; settings: cited from earlier work
[3] = tested on: epithelial carcinoma (A431) cells; settings: cited from earlier work
Jurkat cells [4] = test: Antiproliferative assay, T-leukemia Jurkat; type: cell-based; settings: Homo sapiens, read-out: IC50 ±SD, Jurkat
Method in brief: (§1)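 Cells were seeded at 300,000–500,000 cells/mL and mixed 1:1 with serial dilutions of test compound. They were incubated 48 h at 37 °C, and cell number was counted with a Coulter counter.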

Raji cells = test: Antiproliferative assay, B-cell lymphoma Raji; type: cell-based; settings: Homo sapiens, read-out: IC50 ±SD, Raji
Method in brief: as §1

HOS, OST TK- cells = test: Antiproliferative assay, osteosarcoma HOS, OST TK-; type: cell-based; settings: Homo sapiens, read-out: IC50 ±SD, HOS, OST TK-
Method in brief: as §1

MCF-7 cells = test: Antiproliferative assay, mammary carcinoma MCF-7; type: cell-based; settings: Homo sapiens, MCF7, read-out: IC50 ±SD, MCF-7
Method in brief: as §1

PC-3 cells = test: Antiproliferative assay, prostate PC-3; type: cell-based; settings: Homo sapiens, PC-3, read-out: IC50 ±SD, PC-3
Method in brief: as §1

bovine brain tubulin = test: Inhibition of tubulin polymerization; type: biochemical; settings: greater than that of 1
HeLa cells [5] = test: Flow cytometric cell cycle analysis, HeLa; type: cell-based, human; settings: 24 h
Method in brief: (§2)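 Exponentially growing cells (5 × 105 for HeLa) were exposed to test compound at 15–250 nM for 24 h. Cells were fixed in ice-cold 70% ethanol, then treated with lysis buffer containing RNase A and 0.1% Triton X-100. After propidium iodide staining, DNA content was analysed by flow cytometry for cell-cycle distribution. Values are mean ± SEM of three independent experiments.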

Jurkat cells [6] = test: Flow cytometric cell cycle analysis, Jurkat; type: cell-based, human; settings: 24 h
Method in brief: as §2

[7] = tested on: cyclin B, p-cdc2 Y15, cdc25C in HeLa cells; test: Western blot of G2/M regulatory proteins in HeLa cells; type: cell-based, human
Method in brief: (§3)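 HeLa cells were treated with test compound for 24 or 48 h, washed twice in ice-cold PBS, and lysed on ice for 30 min. Lysis buffer was T-PER with 300 mM NaCl, 1 mM orthovanadate, 2 mM AEBSF and protease inhibitors. Lysates were cleared at 15,000g (4 °C, 10 min). 20 µg protein went to SDS–PAGE, PVDF transfer and overnight blocking. Primary antibodies ran 2 h at room temperature, then HRP secondary and ECL. Membranes were stripped and reprobed for β-actin as loading control.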

HeLa cells [8] = test: Annexin-V/PI apoptosis assay; type: cell-based, human; settings: 24 h, further increased at 48 h even at 15 nM
HeLa cells [9] = test: Mitochondrial membrane potential; type: cell-based, human; settings: 24 or 48 h
HeLa cells [10] = test: Mitochondrial ROS production; type: cell-based, human; settings: 24 or 48 h, versus control cells
[11] = tested on: cleaved caspase-3, cleaved caspase-9, PARP, Bcl-2, Mcl-1, XIAP in HeLa cells; test: Western blot of caspases, PARP, Bcl-2, Mcl-1, XIAP in HeLa cells; type: cell-based, human
Method in brief: as §3

[12] = tested on: panel of human and murine tumor cell lines; test: Antiproliferative activity, panel of human and murine tumor cell lines; type: cell-based
Method in brief: as §1

[13] = tested on: panel of human cancer cell lines; test: Antiproliferative activity, panel of additional human cancer cell lines; type: cell-based; settings: read-out: IC50 values against additional human cancer cell lines
Method in brief: as §1

[14] = tested on: wide panel of cancer cell lines; test: Antiproliferative activity, wide panel of cancer cell lines; type: cell-based; settings: read-out: IC50 against a wide panel of cancer cell lines
Method in brief: as §1

[15] = at higher concentrations (range 15 to 250 nM)

In the case of COC(=O)c1cc(CCc2ccccc2OC)sc1N [Compound 2f, Methyl 2-amino-5-[2-(2-methoxyphenyl)ethyl]thiophene-3-carboxylate], the IC50 (L1210 cells) is reported as 17 ± 5.3 µM, the IC50 (FM3A/0 cells; Mus musculus, FM3A/0, 48 h) is reported as 34 ± 5.6 µM and the IC50 (HeLa cells [1]; Homo sapiens, HeLa) is reported as 15 ± 1.3 µM.

CCOC(=O)c1cc(CCc2cc(OC)ccc2OC)sc1N [Compound 2b, Ethyl 2-amino-5-[2-(2,5-dimethoxyphenyl)ethyl]thiophene-3-carboxylate] gave an IC50 (FM3A/0 cells; Mus musculus, FM3A/0, 48 h) of 1.9 ± 0.5 µM, an IC50 (Molt4/C8 cells) of 1.1 ± 0.1 µM and an IC50 (HeLa cells [1]; Homo sapiens, HeLa) of 0.31 µM. For the same molecule, the “Colchicine binding % ± SD (inhibition of [3H]colchicine binding)” value (tubulin) was 46 ± 0.9%.

In the case of COC(=O)c1cc(-c2cc(OC)ccc2OC)sc1N [Compound 2n, Methyl 2-amino-5-(2,5-dimethoxyphenyl)thiophene-3-carboxylate], the IC50 (L1210 cells) is reported as 50 ± 5.2 µM, the IC50 (FM3A/0 cells; Mus musculus, FM3A/0, 48 h) is reported as 52 ± 1 µM and the IC50 (HeLa cells [1]; Homo sapiens, HeLa) is reported as 37 ± 6.1 µM.

Molecule COC(=O)c1c(N)sc(CCc2cc(OC)ccc2OC)c1C [Compound 2d, Methyl 2-amino-5-[2-(2,5-dimethoxyphenyl)ethyl]-4-methylthiophene-3-carboxylate] has an IC50 (L1210 cells) of 46 ± 3.2 µM, an IC50 (FM3A/0 cells; Mus musculus, FM3A/0, 48 h) of 44 ± 8.1 µM and an IC50 (Molt4/C8 cells) of 47 ± 16 µM. The IC50 (HeLa cells [1]; Homo sapiens, HeLa) was 35 ± 7.1 µM.

In the case of COc1ccccc1CCc1cc(C#N)c(N)s1 [Compound 2k, 2-Amino-5-[2-(2-methoxyphenyl)ethyl]thiophene-3-carbonitrile], the IC50 (FM3A/0 cells; Mus musculus, FM3A/0, 48 h) is reported as 22 ± 3.1 µM, the IC50 (Molt4/C8 cells) is reported as 2 ± 0.2 µM and the IC50 (HeLa cells [1]; Homo sapiens, HeLa) is reported as 7.8 ± 2.1 µM.

For N#Cc1cc(CCc2ccccc2)sc1N [Compound 2m, 2-Amino-5-phenylethylthiophene-3-carbonitrile], the IC50 (FM3A/0 cells; Mus musculus, FM3A/0, 48 h) was 62 ± 3.2 µM and the IC50 (HeLa cells [1]; Homo sapiens, HeLa) was 35 ± 3.1 µM.

With CCOC(=O)c1cc(CCc2ccc(OC)cc2)sc1N [Compound 2j, Ethyl 2-amino-5-[2-(4-methoxyphenyl)ethyl]thiophene-3-carboxylate] the IC50 (L1210 cells) was 20 ± 10 µM, the IC50 (FM3A/0 cells; Mus musculus, FM3A/0, 48 h) was 48 ± 5.2 µM and the IC50 (Molt4/C8 cells) was 0.34 ± 0.5 µM. The “IC50 values in Molt4/C8, in words” value (Molt4/C8 cells) was “submicromolar” and the IC50 (HeLa cells [1]; Homo sapiens, HeLa) was 39 ± 0.2 µM.

In the case of CCOC(=O)c1c(N)sc(CCc2cc(OC)ccc2OC)c1C(=O)OCC [Compound 2e, Diethyl 2-amino-5-[2-(2,5-dimethoxyphenyl)ethyl]thiophene-3,4-dicarboxylate], the IC50 (L1210 cells) is reported as 34 ± 3.2 µM, the IC50 (FM3A/0 cells; Mus musculus, FM3A/0, 48 h) is reported as 33 ± 9.1 µM and the IC50 (Molt4/C8 cells) is reported as 24 ± 2.2 µM.

With COC(=O)c1cc(CCc2cc(OC)ccc2OC)ccc1O [Compound 1, reference compound] the “fold less active in FM3A cells than the other cell lines examined” value (FM3A/0 cells; FM3A vs other cell lines) was “about 30 fold”, the IC50 (FM3A/0 cells; murine mammary carcinoma FM3A/0, 48 h, Coulter counter) was 13 ± 0.2 µM and the IC50 (CEM/0 cells) was 0.44 ± 0.01 µM. For the same molecule, the IC50 (HeLa cells [1]; human cervix carcinoma HeLa, Coulter counter) was 0.41 ± 0.08 µM, the “Colchicine binding % ± SD (inhibition of [3H]colchicine binding)” value (tubulin) was 52 ± 4% and the “antiproliferative activity, MIA PaCa-2” value [2] was “active at low micromolar concentrations”. The “antiproliferative activity, A431” value [3] was “active at low micromolar concentrations”.

With COc1ccc(OC)c(-c2cc(C#N)c(N)s2)c1 [Compound 2o, 2-Amino-5-(2,5-dimethoxyphenyl)thiophene-3-carbonitrile] the IC50 (L1210 cells) was 76 ± 3.2 µM and the IC50 (HeLa cells [1]; Homo sapiens, HeLa) was 71 ± 20 µM.

In the case of COC(=O)c1cc(CCc2ccc(OC)cc2C)sc1N [Compound 2h, Methyl 2-amino-5-[2-(4-methoxy-2-methylphenyl)ethyl]thiophene-3-carboxylate], the IC50 (FM3A/0 cells; Mus musculus, FM3A/0, 48 h) is reported as 45 ± 16 µM.

COc1ccc(OC)c(CCc2cc(C#N)c(N)s2)c1 [Compound 2c, 2-Amino-5-[2-(2,5-dimethoxyphenyl)ethyl]thiophene-3-carbonitrile] gave an IC50 (FM3A/0 cells; Mus musculus, FM3A/0, 48 h) of 0.056 ± 0.004 µM, an IC50 (Jurkat cells [4]) of 0.012 ± 0.008 µM and an IC50 (Raji cells) of 0.064 ± 0.025 µM. The IC50 (HOS, OST TK- cells) was 0.024 ± 0.013 µM, the IC50 (MCF-7 cells) was 0.025 ± 0.001 µM and the IC50 (PC-3 cells) was 0.025 ± 0.013 µM. The “tubulin assembly inhibitory activity relative to 1” value (bovine brain tubulin) was 3 fold, the “inhibition of colchicine binding relative to 1” value (tubulin; more active than 1) was 1.5 fold and the “Colchicine binding % ± SD (inhibition of [3H]colchicine binding)” value (tubulin) was 84 ± 5%. The “lowest concentration with a rise in G2/M cells” value (HeLa cells [5]) was 30 nM, the “cells arrested in G2/M” value (HeLa cells [5]; [15]) was “more than 80%” and the “lowest concentration with a rise in G2/M cells” value (Jurkat cells [6]) was 30 nM. The “cells arrested in G2/M” value (Jurkat cells [6]; [15]) was “more than 80%”, the “cyclin B1 expression” value ([7]; 50 and 100 nM, 24 and 48 h) was “marked increase in cyclin B1 expression” and the “cdc25C phosphorylation state / expression” value ([7]; 50 and 100 nM, 24 h and 48 h) was “slower migrating forms of phosphatase cdc25C appeared at 24 h”. The “phosphorylation of cdc2 (Tyr15)” value ([7]; after 24 h) was “dramatic de-phosphorylation of cdc2 (Tyr15)”, the “annexin-V positive cells (apoptosis)” value (HeLa cells [8]) was “accumulation of annexin-V positive cells in a concentration-dependent manner” and the “cells with depolarized mitochondria (Δψmt, JC-1)” value (HeLa cells [9]) was “time and concentration-dependent increase in the proportion of cells with depolarized mitochondria”. For the same molecule, the “ROS production (HE, H2-DCFDA)” value (HeLa cells [10]) was “induced the production of significant amounts of ROS”, the caspase-9 activation ([11]; 50 and 100 nM, 24 h) was “early activation of caspase-9 at 24 h” and the “caspase-3 and PARP activation” value ([11]; 50 and 100 nM, 48 h) was “activation of caspase-3 and of the caspase-3 substrate PARP”. The “expression of anti-apoptotic proteins Bcl-2 and Mcl-1” value ([11]; both concentrations used (50 and 100 nM)) was “remarkably reduced after a 24 h and disappeared after a 48 h treatment”, the “expression of XIAP” value ([11]; concomitant with caspase activation) was “strongly reduced” and the “enhancement of antiproliferative activity with respect to 1” value ([12]; in four cell lines) was 3–230 fold. The IC50 ([12]; read-out: IC50 values against panel of human and murine tumor cell lines) was 0.035 to 0.13 µM, the IC50 [13] was 0.012 to 0.086 µM and the IC50 [14] was 0.017 to 0.13 µM.

CCOC(=O)c1cc(CCc2ccccc2OC)sc1N [Compound 2i, Ethyl 2-amino-5-[2-(2-methoxyphenyl)ethyl]thiophene-3-carboxylate] showed an IC50 (FM3A/0 cells; Mus musculus, FM3A/0, 48 h) of 53 ± 7.2 µM, an IC50 (Molt4/C8 cells) of 6.9 ± 0.8 µM and an IC50 (HeLa cells [1]; Homo sapiens, HeLa) of 45 ± 6.2 µM.

In the case of COC(=O)c1cc(CCc2cc(OC)ccc2OC)sc1N [Compound 2a, Methyl 2-amino-5-[2-(2,5-dimethoxyphenyl)ethyl]thiophene-3-carboxylate], the IC50 (L1210 cells) is reported as 1.8 ± 0.1 µM, the IC50 (FM3A/0 cells; Mus musculus, FM3A/0, 48 h) is reported as 2.3 ± 0.6 µM and the “IC50 values in Molt4/C8, in words” value (Molt4/C8 cells) is reported as “submicromolar”. For the same molecule, the IC50 (HeLa cells [1]; Homo sapiens, HeLa) was 0.77 ± 0.17 µM and the “Colchicine binding % ± SD (inhibition of [3H]colchicine binding)” value (tubulin) was 52 ± 0.9%.

In the case of COc1ccc(CCc2cc(C#N)c(N)s2)cc1 [Compound 2l, 2-Amino-5-[2-(4-methoxyphenyl)ethyl]thiophene-3-carbonitrile], the IC50 (FM3A/0 cells; Mus musculus, FM3A/0, 48 h) is reported as 31 ± 27 µM and the IC50 (HeLa cells [1]; Homo sapiens, HeLa) is reported as 19 ± 13 µM.
